In ChEMBL document CHEMBL1138404, “Bisindole alkaloids of the topsentin and hamacanthin classes from a marine sponge Spongosorites sp” (J Nat Prod, 2007):
In brackets after ≈: the same amount, converted by molar mass.

Tests used:
Escherichia coli [1] = assay: Antibacterial activity against […] Escherichia coli TEM; format: functional
Outline: (§1)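 Agar dilution MIC: Mueller Hinton agar plates containing 17 serial dilutions of sample (final 25 to 0.002 μg/mL), meropenem and imipenem as standards. Strains grown 18 h at 37 °C in Fleisch extract broth (10% horse serum for some strains), spotted onto plates by automatic inoculator; MIC read after 18 h incubation.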

Enterobacter cloacae [2] = assay: Antibacterial activity against […] Enterobacter cloacae 1321E; format: functional; outline: as §1
Staphylococcus aureus [3] = assay: Antibacterial activity against methicillin-resistant Staphylococcus aureus 285; format: functional; outline: as §1
[4] = Cytotoxicity against human XF498 cell line; format: cell-based; details: XF498 cells, read-out: ED50 (the source's name)
[5] = Cytotoxicity against human HCT15 cell line; format: cell-based; details: HCT-15 cells, read-out: ED50 (the source's name)
Streptococcus pyogenes [6] = assay: Antibacterial activity against methicillin-resistant Streptococcus pyogenes 77A; format: functional; outline: as §1
Pseudomonas aeruginosa [7] = assay: Antibacterial activity against […] Pseudomonas aeruginosa 1771; format: functional; outline: as §1
Escherichia coli [8] = assay: Antibacterial activity against […] Escherichia coli DC0; format: functional; outline: as §1
Klebsiella oxytoca = assay: Antibacterial activity against […] Klebsiella oxytoca 1082E; format: functional; outline: as §1
Escherichia coli [9] = assay: Antibacterial activity against […] Escherichia coli 078; format: functional; outline: as §1
Staphylococcus aureus [10] = assay: Antibacterial activity against methicillin-resistant Staphylococcus aureus SG511; format: functional; outline: as §1
Escherichia coli [11] = assay: Antibacterial activity against […] Escherichia coli DC2; format: functional; outline: as §1
Pseudomonas aeruginosa [12] = assay: Antibacterial activity against […] Pseudomonas aeruginosa 1592E; format: functional; outline: as §1
Pseudomonas aeruginosa [13] = assay: Antibacterial activity against […] Pseudomonas aeruginosa 1771M; format: functional; outline: as §1
Enterobacter cloacae [14] = assay: Antibacterial activity against […] Enterobacter cloacae P99; format: functional; outline: as §1
[15] = Cytotoxicity against human SK-MEL-2 cell line; format: cell-based; details: SK-MEL-2 cells, read-out: ED50 (the source's name)
Staphylococcus aureus [16] = assay: Antibacterial activity against methicillin-resistant Staphylococcus aureus 503; format: functional; outline: as §1
Pseudomonas aeruginosa [17] = assay: Antibacterial activity against […] Pseudomonas aeruginosa 9027; format: functional; outline: as §1
Enterococcus faecium = assay: Antibacterial activity against […] Streptococcus faecium MD8b; format: functional; outline: as §1
Klebsiella aerogenes = assay: Antibacterial activity against […] Klebsiella aerogenes 1522E; format: functional; outline: as §1
[18] = Cytotoxicity against human SK-OV-3 cell line; format: cell-based; details: SK-OV-3 cells, read-out: ED50 (the source's name)
Streptococcus pyogenes [19] = assay: Antibacterial activity against methicillin-resistant Streptococcus pyogenes 308A; format: functional; outline: as §1
Escherichia coli [20] = assay: Antibacterial activity against […] Escherichia coli 1507E; format: functional; outline: as §1
Salmonella typhimurium = assay: Antibacterial activity against […] Salmonella Typhimurium; format: functional, Salmonella enterica subsp. enterica serovar Typhimurium; details: Salmonella enterica; outline: as §1
[21] = Cytotoxicity against human A549 cell line; format: cell-based; details: A549 cells, read-out: ED50 (the source's name)

SMILES: O=C1NC[C@@H](c2c[nH]c3cc(Br)ccc23)N=C1c1c[nH]c2ccccc12 [(R)-6'-DEBROMOHAMACANTHIN B]
- MIC (Escherichia coli [1]): > 25 µg/mL
- MIC (Enterobacter cloacae [2]): > 25 µg/mL
- MIC (Staphylococcus aureus [3]): 12.5 µg/mL (≈ 30.7 µM)
- CC50 [4]: 8.3 µg/mL (≈ 20.4 µM)
- CC50 [5]: 4.2 µg/mL (≈ 10.3 µM)
- MIC (Streptococcus pyogenes [6]): 12.5 µg/mL (≈ 30.7 µM)
- MIC (Pseudomonas aeruginosa [7]): 25 µg/mL (≈ 61.4 µM)
- MIC (Escherichia coli [8]): > 25 µg/mL
- MIC (Klebsiella oxytoca): 25 µg/mL (≈ 61.4 µM)
- MIC (Escherichia coli [9]): > 25 µg/mL
- MIC (Staphylococcus aureus [10]): 12.5 µg/mL (≈ 30.7 µM)
- MIC (Escherichia coli [11]): 25 µg/mL (≈ 61.4 µM)
- MIC (Pseudomonas aeruginosa [12]): > 25 µg/mL
- MIC (Pseudomonas aeruginosa [13]): 25 µg/mL (≈ 61.4 µM)
- MIC (Enterobacter cloacae [14]): > 25 µg/mL
- CC50 [15]: 7.6 µg/mL (≈ 18.7 µM)
- MIC (Staphylococcus aureus [16]): 12.5 µg/mL (≈ 30.7 µM)
- MIC (Pseudomonas aeruginosa [17]): > 25 µg/mL
- MIC (Enterococcus faecium): > 25 µg/mL
- MIC (Klebsiella aerogenes): > 25 µg/mL
- CC50 [18]: 8.5 µg/mL (≈ 20.9 µM)
- MIC (Streptococcus pyogenes [19]): 6.3 µg/mL (≈ 15.5 µM)
- MIC (Escherichia coli [20]): > 25 µg/mL
- MIC (Salmonella typhimurium): > 25 µg/mL
- CC50 [21]: 3.71 µg/mL (≈ 9.11 µM)

SMILES: COc1cccc2c1C(=O)c1c(O)c3c(c(O)c1C2=O)C[C@@](O)(C(=O)CO)C[C@@H]3O[C@H]1C[C@H](N)[C@H](O)[C@H](C)O1 [DOXORUBICIN]
- CC50 [4]: 0.01 µg/mL (≈ 0.0184 µM)
- CC50 [5]: 0.02 µg/mL (≈ 0.0368 µM)
- CC50 [15]: 0.01 µg/mL (≈ 0.0184 µM)
- CC50 [18]: 0.03 µg/mL (≈ 0.0552 µM)
- CC50 [21]: 0.01 µg/mL (≈ 0.0184 µM)

SMILES: O=C1N[C@@H](c2c[nH]c3cc(Br)ccc23)CN=C1c1c[nH]c2cc(Br)ccc12 [HAMACANTHIN A]
- CC50 [4]: 5.6 µg/mL (≈ 11.5 µM)
- CC50 [5]: 4.66 µg/mL (≈ 9.59 µM)
- CC50 [15]: 5.44 µg/mL (≈ 11.2 µM)
- CC50 [18]: 5.24 µg/mL (≈ 10.8 µM)
- CC50 [21]: 4.49 µg/mL (≈ 9.24 µM)

SMILES: O=C1NC[C@H](c2c[nH]c3cc(Br)ccc23)N=C1c1c[nH]c2cc(Br)ccc12 [HAMACANTHIN B]
- CC50 [4]: 2.93 µg/mL (≈ 6.03 µM)
- CC50 [5]: 1.52 µg/mL (≈ 3.13 µM)
- CC50 [15]: 1.59 µg/mL (≈ 3.27 µM)
- CC50 [18]: 2.61 µg/mL (≈ 5.37 µM)
- CC50 [21]: 2.14 µg/mL (≈ 4.4 µM)

SMILES: C[C@@H](O)[C@H]1C(=O)N2C(C(=O)O)=C(S[C@@H]3CN[C@H](C(=O)N(C)C)C3)[C@H](C)[C@H]12 [MEROPENEM]
- MIC (Staphylococcus aureus [3]): 0.098 µg/mL (≈ 0.256 µM)
- MIC (Streptococcus pyogenes [6]): 0.004 µg/mL (≈ 0.0104 µM)
- MIC (Pseudomonas aeruginosa [7]): 0.391 µg/mL (≈ 1.02 µM)
- MIC (Klebsiella oxytoca): 0.049 µg/mL (≈ 0.128 µM)
- MIC (Staphylococcus aureus [10]): 0.049 µg/mL (≈ 0.128 µM)
- MIC (Escherichia coli [11]): 0.013 µg/mL (≈ 0.0339 µM)
- MIC (Pseudomonas aeruginosa [12]): 0.098 µg/mL (≈ 0.256 µM)
- MIC (Pseudomonas aeruginosa [13]): 0.049 µg/mL (≈ 0.128 µM)
- MIC (Staphylococcus aureus [16]): 0.049 µg/mL (≈ 0.128 µM)
- MIC (Streptococcus pyogenes [19]): 0.004 µg/mL (≈ 0.0104 µM)

SMILES: O=C(C1=NC(c2c[nH]c3cc(Br)ccc23)CN1)c1c[nH]c2ccccc12 (stereo not given) [SPONGOTINE A]
- CC50 [4]: 7.22 µg/mL (≈ 17.7 µM)
- CC50 [5]: 9.8 µg/mL (≈ 24.1 µM)
- CC50 [15]: 5.04 µg/mL (≈ 12.4 µM)
- CC50 [18]: 3.71 µg/mL (≈ 9.11 µM)
- CC50 [21]: 6.82 µg/mL (≈ 16.7 µM)

SMILES: O=C(C1=NC(c2c[nH]c3ccccc23)CN1)c1c[nH]c2cc(Br)ccc12 (stereo not given) [SPONGOTINE B]
- MIC (Escherichia coli [1]): > 25 µg/mL
- MIC (Enterobacter cloacae [2]): > 25 µg/mL
- MIC (Staphylococcus aureus [3]): 25 µg/mL (≈ 61.4 µM)
- CC50 [4]: > 30 µg/mL
- CC50 [5]: > 30 µg/mL
- MIC (Streptococcus pyogenes [6]): 25 µg/mL (≈ 61.4 µM)
- MIC (Pseudomonas aeruginosa [7]): > 25 µg/mL
- MIC (Escherichia coli [8]): > 25 µg/mL
- MIC (Klebsiella oxytoca): 25 µg/mL (≈ 61.4 µM)
- MIC (Escherichia coli [9]): > 25 µg/mL
- MIC (Staphylococcus aureus [10]): 25 µg/mL (≈ 61.4 µM)
- MIC (Escherichia coli [11]): 25 µg/mL (≈ 61.4 µM)
- MIC (Pseudomonas aeruginosa [12]): > 25 µg/mL
- MIC (Pseudomonas aeruginosa [13]): 25 µg/mL (≈ 61.4 µM)
- MIC (Enterobacter cloacae [14]): > 25 µg/mL
- CC50 [15]: > 30 µg/mL
- MIC (Staphylococcus aureus [16]): 25 µg/mL (≈ 61.4 µM)
- MIC (Pseudomonas aeruginosa [17]): > 25 µg/mL
- MIC (Enterococcus faecium): > 25 µg/mL
- MIC (Klebsiella aerogenes): > 25 µg/mL
- CC50 [18]: > 30 µg/mL
- MIC (Streptococcus pyogenes [19]): 25 µg/mL (≈ 61.4 µM)
- MIC (Escherichia coli [20]): > 25 µg/mL
- MIC (Salmonella typhimurium): > 25 µg/mL
- CC50 [21]: > 30 µg/mL

SMILES: O=C(C1=NC(c2c[nH]c3cc(Br)ccc23)CN1)c1c[nH]c2cc(Br)ccc12 (stereo not given) [SPONGOTINE C]
- CC50 [4]: 5.16 µg/mL (≈ 10.6 µM)
- CC50 [5]: 4.88 µg/mL (≈ 10 µM)
- CC50 [15]: 4.82 µg/mL (≈ 9.91 µM)
- CC50 [18]: 4.81 µg/mL (≈ 9.89 µM)
- CC50 [21]: 5.22 µg/mL (≈ 10.7 µM)
